Results: article PMC5987874 (The Journal of General Physiology, 2018)
Positions count from the first letter of the chain named. Like-named read-outs stand apart in the source and are kept apart here.

Key:
[1] = biological target: T1, human Hv1 D185H (D^3.61H) (Homo sapiens, UniProt Q96D96, D185H); experiment: Whole-cell voltage clamp, Zn^2+ modulation of GAQ gating; format: cell-based
T1 sequence (Q96D96 1-273 D185H): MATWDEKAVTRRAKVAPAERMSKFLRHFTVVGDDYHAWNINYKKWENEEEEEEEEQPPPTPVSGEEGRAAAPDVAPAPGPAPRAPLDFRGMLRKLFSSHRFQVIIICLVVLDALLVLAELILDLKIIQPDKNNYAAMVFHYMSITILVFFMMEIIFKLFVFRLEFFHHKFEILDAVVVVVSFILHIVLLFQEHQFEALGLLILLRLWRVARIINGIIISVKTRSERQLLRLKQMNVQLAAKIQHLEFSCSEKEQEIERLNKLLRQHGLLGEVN
In short: (§1)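 Whole-cell patch clamp at ~21°C. Pipette and bath (mM): ~80 TMA-MeSO3, 100 Bis-Tris, 8 HCl, pH 6.5, 310–320 mOsm. ZnCl2 was diluted into bath solution and applied by gravity superfusion, at least 2 min per change. Test step voltage was set per construct from its V0.5. G_STEP = end-of-step current/(V−V_REV). Effect = 1 − G_Zn/G_control, fitted to the Hill equation. IC50 and nH are means ± SEM from separate cells. ΔpIC50 was tested by unpaired t test, P<0.05.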

[2] = biological target: T2, human Hv1 D123H-H193A (Homo sapiens, UniProt Q96D96, D123H/H193A); experiment: as above; format: cell-based
T2 sequence (Q96D96 1-273 D123H/H193A): T1 sequence (Q96D96 1-273 D185H) with D123H, H185D, H193A
In short: as §1

[3] = biological target: T3, human Hv1 D185H-H193A (Homo sapiens, UniProt Q96D96, D185H/H193A); experiment: as above; format: cell-based
T3 sequence (Q96D96 1-273 D185H/H193A): T1 sequence (Q96D96 1-273 D185H) with H193A
In short: as §1

[4] = biological target: T4, human Hv1 D112N (D^1.51N) (Homo sapiens, UniProt Q96D96, D112N); experiment: Whole-cell voltage clamp, Zn^2+ modulation of GAQ gating; format: cell-based
T4 sequence (Q96D96 1-273 D112N): T1 sequence (Q96D96 1-273 D185H) with D112N, H185D
In short: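 Zn2+ effect was read from tail current, not end-of-step current. Whole-cell recording at ~21°C with pH 6.5 pipette and bath solutions (mM: ~80 TMA-MeSO3, 100 Bis-Tris, 8 HCl). ZnCl2 was diluted in bath solution and gravity-superfused, at least 2 min per change. Concentration–response was fitted to the Hill equation, with IC50 values from separate cells. ΔpIC50 was compared by unpaired Student's t test, P<0.05.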

[5] = biological target: T5, human Hv1 H193A (H^3.71A) (Homo sapiens, UniProt Q96D96, H193A); details: ref Ramsey et al., 2006; cited from earlier work
T5 sequence (Q96D96 1-273 H193A): T1 sequence (Q96D96 1-273 D185H) with H185D, H193A

[6] = biological target: T6, human Hv1 E119A (E^1.58A) (Homo sapiens, UniProt Q96D96, E119A); experiment: Whole-cell voltage clamp, Zn^2+ modulation of GAQ gating; format: cell-based
T6 sequence (Q96D96 1-273 E119A): T1 sequence (Q96D96 1-273 D185H) with E119A, H185D
In short: as §1

[7] = VSTEP 120 mV, calculated as log (IC50)
[8] = read-out: IC50, fit of the mean data to a Hill function, Fig. 4D
[9] = VSTEP 80 mV, calculated as log (IC50)
[10] = read-out: Mean IC50 @ VSTEP, VSTEP 80 mV, pH 6.5, mean of fits in separate cells

Compound: [Cl-].[Cl-].[Zn+2] [Zn^2+, ZnCl2]
- nH, fit of the mean data to a Hill function ([1]; Fig. 4D): 0.6
- Hill value ([1]; VSTEP 120 mV): 0.77
- pIC50 [1, 7]: 5.38
- IC50 [1, 8]: 6.5 µM
- Mean ΔpIC50 = (pIC50_1 - pIC50_2) ([2]; D123H-H193A vs H193A): 0.47
- nH, fit of the mean data to a Hill function ([2]; Fig. 4B): 0.9
- Hill value ([2]; VSTEP 80 mV): 1.06
- pIC50 [2, 9]: −4.54
- IC50 ([2]; read-out: IC50, fit of the mean data to a Hill function, Fig. 4B): 28.6 µM
- IC50 [2, 10]: 36 µM
- Mean ΔpIC50 = (pIC50_1 - pIC50_2) ([3]; D185H-H193A vs D185H): −0.84
- Mean ΔpIC50 = (pIC50_1 - pIC50_2) ([3]; D185H-H193A vs H193A): 0.52
- nH, fit of the mean data to a Hill function ([3]; Fig. 4D): 0.6
- Hill value ([3]; VSTEP 80 mV): 0.60
- pIC50 [3, 9]: −4.54
- IC50 [3, 8]: 26.7 µM
- IC50 [3, 10]: 37.9 µM
- Mean ΔpIC50 = (pIC50_1 - pIC50_2) ([4]; D112N vs WT): −0.03
- Hill value ([4]; VSTEP 140 mV, determined from tail current): 0.76
- pIC50 ([4]; VSTEP 140 mV, determined from tail current, calculated as log (IC50)): 5.03
- IC50 ([4]; read-out: Mean IC50 @ VSTEP, VSTEP 140 mV, pH 6.5, determined from tail current): 9.5 µM
- decrease of Zn^2+ potency by single mutation [5]: 10- to 30 fold
- Mean ΔpIC50 = (pIC50_1 - pIC50_2) ([6]; E119A vs WT): −0.28
- nH, fit of the mean data to a Hill function ([6]; Fig. 3C): 0.8
- Hill value ([6]; VSTEP 120 mV): 0.80
- pIC50 [6, 7]: 5.16
- IC50 ([6]; read-out: IC50, fit of the mean data to a Hill function, Fig. 3C): 6.7 µM
